Data as given in ChEMBL document CHEMBL1955716, “Synthesis and evaluation of CS-2100, a potent, orally active and S1P(3)- sparing S1P(1) agonist” (Eur J Med Chem, 2012).
Values belong to the compound of their own block, whether it stands above or below them. Active and inactive are the calls of the source. The calls are words filed in the database; no cut-off is given here.

Key:
[1] = Agonist activity at rat S1P3 receptor expressed in CHO-K1 cells assessed as induction of GTPgammaS binding; assay type: cell-based
Method in brief: (§1)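 Membranes from CHO cells expressing rat or human S1P1 or S1P3, homogenized in 5 mM Tris–HCl pH 7.4, 0.25 M sucrose, 1 mM EDTA, 1 mM EGTA and spun at 100,000 × g for 60 min at 4 °C. Serial compound dilutions added to 1–10 µg protein/well, and [35S]GTPγS binding measured. EC50 is the midpoint between vehicle binding ratio and maximal response. Selectivity is the S1P3/S1P1 EC50 ratio.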

[2] = target: Sphingosine 1-phosphate receptor 1 (Rattus norvegicus, UniProt P48303); test: Agonist activity at rat S1P1 receptor expressed in CHO-K1 cells assessed as induction of GTPgammaS binding; assay type: functional, cell-based; method in brief: as §1
[3] = target: Sphingosine 1-phosphate receptor 3 (Homo sapiens, UniProt Q99500); test: Agonist activity at human S1P3 receptor expressed in CHO-K1 cells assessed as induction of GTPgammaS binding; assay type: functional, cell-based; method in brief: as §1
Homo sapiens = species on record: Homo sapiens; test: Selectivity ratio of EC50 for human S1P3 receptor to EC50 for human S1P1 receptor; method in brief: as §1
Rattus norvegicus [4] = test: Immunomodulatory activity in Lewis rat assessed as decrease in peripheral blood lymphocyte numbers at 0.1 mg/kg, po after 8 hrs relative to control; assay type: functional; set-up: scale not given: the % may be the effect or the level left
Method in brief: (§2)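 Male Lewis rats, 5 weeks old, 5 per group. Single oral dose (0.1 or 1 mg/kg) suspended in 1% w/v methyl cellulose #400 at 5 ml/kg; vehicle controls. Postcaval vein blood taken under ether anesthesia at 0.5–48 h into EDTA tubes. Absolute lymphocytes counted on a full blood count analyzer, expressed relative to vehicle control, mean ± SE.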

Rattus norvegicus [5] = test: Immunomodulatory activity in Lewis rat assessed as decrease in peripheral blood lymphocyte numbers at 1 mg/kg, po after 8 hrs relative to control; assay type: functional; set-up: scale not given: the % may be the effect or the level left; method in brief: as §2
Rattus norvegicus [6] = test: Immunomodulatory activity in Lewis rat assessed as decrease in peripheral blood lymphocyte numbers at 0.1 to 1 mg/kg, po after 24 to 48 hrs; assay type: functional, organism-based; method in brief: as §2
Rattus norvegicus [7] = test: Antiarthritic activity in po dosed Lewis rat assessed as reduction of adjuvant-induced right hind foot volume administered as qd for 18 days; assay type: functional; details: 432 h, read-out: ID50 (the source's name)
Method in brief: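 Lewis rats injected intradermally with adjuvant (0.05 ml) in the right hind footpad. Oral dosing at 0.1, 0.3, 1 or 3 mg/kg in 1% methyl cellulose, 5 ml/kg, once daily from Day 0 for 18 days; uninjected normal group. Right foot volume measured by plethysmometer on Days 0–18. % inhibition computed against control and normal, and ID50 taken by least-squares regression of % inhibition against log dose at Day 18.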

Mus musculus [8] = test: Antimultiple sclerosis activity in C57BL/6J mouse assessed as reduction of experimental autoimmune encephalomyelitis score at 0.3 mg/kg, po qd for 23 days; assay type: functional, organism-based; set-up: dose 0.3 mg/kg
Mus musculus [9] = test: Antimultiple sclerosis activity in C57BL/6J mouse assessed as reduction of experimental autoimmune encephalomyelitis score at 1 mg/kg, po qd for 23 days; assay type: functional, organism-based; set-up: dose 1 mg/kg
[10] = Cmax in Lewis rat at 0.1 mg/kg, po; assay type: ADME, organism-based; set-up: dose 0.1 mg/kg, route oral; details: in vivo
Method in brief: (§3)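 Male Lewis rats given a single oral dose (0.1 or 1 mg/kg) suspended in 1% methyl cellulose; plasma taken from the blood samples of the lymphocyte-count study, 5 rats per time point up to 72 h. Drug quantified by LC–MS/MS after solid-phase extraction on a C18 column. Noncompartmental parameters calculated from mean concentrations.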

[11] = Tmax in Lewis rat at 0.1 mg/kg, po; assay type: ADME, organism-based; set-up: dose 0.1 mg/kg, route oral; details: in vivo; method in brief: as §3
[12] = Terminal half life in Lewis rat at 0.1 mg/kg, po; assay type: ADME, organism-based; set-up: dose 0.1 mg/kg, route oral; details: in vivo, read-out: beta t1/2 (converted); method in brief: as §3
[13] = AUC (0 to 72 hrs) in Lewis rat at 0.1 mg/kg, po; assay type: ADME, organism-based; set-up: time < 72 hr, dose 0.1 mg/kg, route oral; details: plasma; method in brief: as §3
[14] = Cmax in Lewis rat at 1 mg/kg, po; assay type: ADME, organism-based; set-up: dose 1 mg/kg, route oral; details: in vivo; method in brief: as §3
[15] = Tmax in Lewis rat at 1 mg/kg, po; assay type: ADME, organism-based; set-up: dose 1 mg/kg, route oral; details: in vivo; method in brief: as §3
[16] = Terminal half life in Lewis rat at 1 mg/kg, po; assay type: ADME, organism-based; set-up: dose 1 mg/kg, route oral; details: in vivo, read-out: beta t1/2 (converted); method in brief: as §3
[17] = AUC (0 to 72 hrs) in Lewis rat at 1 mg/kg, po; assay type: ADME, organism-based; set-up: time < 72 hr, dose 1 mg/kg, route oral; details: plasma; method in brief: as §3
[18] = Cmax in C57BL/6J mouse at 1 mg/kg, po; assay type: ADME, organism-based; set-up: dose 1 mg/kg, route oral; details: in vivo
Method in brief: (§4)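 Male C57BL/6J mice given 1 mg/kg orally at 5 ml/kg as a solution in dimethyl acetamide/25% Purebright/water (1/8/1). Plasma assayed by LC–MS/MS after solid-phase extraction, 5 animals per time point. Noncompartmental analysis performed on mean concentrations.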

[19] = Tmax in C57BL/6J mouse at 1 mg/kg, po; assay type: ADME, organism-based; set-up: dose 1 mg/kg, route oral; details: in vivo; method in brief: as §4
[20] = Terminal half life in C57BL/6J mouse at 1 mg/kg, po; assay type: ADME, organism-based; set-up: dose 1 mg/kg, route oral; details: in vivo, read-out: beta t1/2 (converted); method in brief: as §4
[21] = AUC (0 to 72 hrs) in C57BL/6J mouse at 1 mg/kg, po; assay type: ADME, organism-based; set-up: time < 72 hr, dose 1 mg/kg, route oral; details: plasma; method in brief: as §4
Rattus norvegicus [22] = test: Drug metabolism in po dosed rat plasma assessed as 4-PBA level; assay type: ADME, organism-based; details: in vivo
Rhesus monkey = test: Drug metabolism in po dosed monkey plasma assessed as 4-PBA level; assay type: ADME, organism-based, Macaca mulatta; details: in vivo
[23] = Metabolic stability in liver microsomes assessed as 4-PBA level; assay type: ADME, Microsome
[24] = Metabolic stability in liver microsomes assessed as degradation of 1,2,4-oxadiazole ring; assay type: ADME, Microsome
[25] = target: T1, Sphingosine 1-phosphate receptor 4 (Homo sapiens, UniProt O95977); test: Agonist activity at human S1P4 receptor; assay type: functional
T1 sequence (O95977 whole entry): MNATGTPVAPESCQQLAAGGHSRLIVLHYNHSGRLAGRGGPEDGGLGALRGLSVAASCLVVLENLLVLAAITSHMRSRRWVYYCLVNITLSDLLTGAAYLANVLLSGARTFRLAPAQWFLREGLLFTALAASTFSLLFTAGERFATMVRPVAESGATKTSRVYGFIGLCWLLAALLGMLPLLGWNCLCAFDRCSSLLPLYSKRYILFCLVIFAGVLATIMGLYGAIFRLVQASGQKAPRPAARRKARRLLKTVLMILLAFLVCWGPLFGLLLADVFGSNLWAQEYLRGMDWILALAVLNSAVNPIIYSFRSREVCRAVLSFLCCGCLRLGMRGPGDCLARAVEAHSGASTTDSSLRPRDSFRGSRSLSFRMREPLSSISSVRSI

[26] = target: Sphingosine 1-phosphate receptor 5 (Homo sapiens, UniProt Q9H228); test: Agonist activity at human S1P5 receptor; assay type: functional
Rattus norvegicus [27] = species on record: Rattus norvegicus; test: Selectivity ratio of EC50 for rat S1P3 receptor to EC50 for rat S1P1 receptor; method in brief: as §1

Sequence of Sphingosine 1-phosphate receptor 3 (Q99500 whole entry): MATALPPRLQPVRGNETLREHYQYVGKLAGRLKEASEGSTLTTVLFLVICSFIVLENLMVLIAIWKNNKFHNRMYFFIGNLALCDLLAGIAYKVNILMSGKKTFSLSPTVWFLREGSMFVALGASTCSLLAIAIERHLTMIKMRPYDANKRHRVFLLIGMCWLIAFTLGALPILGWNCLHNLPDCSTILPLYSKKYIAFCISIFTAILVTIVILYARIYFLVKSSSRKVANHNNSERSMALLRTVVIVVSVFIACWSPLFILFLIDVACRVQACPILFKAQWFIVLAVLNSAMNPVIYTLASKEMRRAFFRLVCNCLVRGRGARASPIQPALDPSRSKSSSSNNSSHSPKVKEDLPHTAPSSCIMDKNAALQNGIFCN
Sequence of Sphingosine 1-phosphate receptor 5 (Q9H228 whole entry): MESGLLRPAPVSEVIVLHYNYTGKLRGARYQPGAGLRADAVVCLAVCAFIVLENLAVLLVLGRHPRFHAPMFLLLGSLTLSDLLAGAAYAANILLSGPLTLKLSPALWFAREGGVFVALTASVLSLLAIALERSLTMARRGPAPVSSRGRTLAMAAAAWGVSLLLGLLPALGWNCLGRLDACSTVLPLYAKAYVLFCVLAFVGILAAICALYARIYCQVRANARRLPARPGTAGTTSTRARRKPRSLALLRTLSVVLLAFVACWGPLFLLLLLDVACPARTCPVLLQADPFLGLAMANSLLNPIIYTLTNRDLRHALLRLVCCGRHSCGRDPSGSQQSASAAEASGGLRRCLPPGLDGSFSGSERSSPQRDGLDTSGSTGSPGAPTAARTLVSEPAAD
Sequence of Sphingosine 1-phosphate receptor 1 (P48303 whole entry): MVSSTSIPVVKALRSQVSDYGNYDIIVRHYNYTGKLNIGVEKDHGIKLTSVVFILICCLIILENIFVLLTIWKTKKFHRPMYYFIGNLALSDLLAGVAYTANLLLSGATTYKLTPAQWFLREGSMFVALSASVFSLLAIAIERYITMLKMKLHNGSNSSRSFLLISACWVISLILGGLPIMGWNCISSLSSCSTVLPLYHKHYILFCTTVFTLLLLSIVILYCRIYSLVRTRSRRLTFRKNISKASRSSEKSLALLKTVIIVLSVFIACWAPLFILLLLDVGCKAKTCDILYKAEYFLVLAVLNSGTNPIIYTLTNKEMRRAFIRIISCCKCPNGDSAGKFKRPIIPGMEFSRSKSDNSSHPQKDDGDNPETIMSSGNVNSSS

- EC50 [1]: 1.3 nM
SMILES: CCCCCCCCc1ccc(CC[C@](N)(CO)COP(=O)(O)O)cc1 [FTY720-P]

- EC50 [2]: 1.5 nM
- EC50 [1]: 7400 nM
- EC50 [3]: > 20000 nM
- Ratio EC50 (Homo sapiens): > 5000
- Cmax [10]: 17.4 ng/mL
- Tmax [11]: 4 h
- half-life [12]: 12.4 h
- AUC(0-t) at 72 h [13]: 268 ng·h/mL
- Cmax [14]: 186 ng/mL
- Tmax [15]: 4 h
- half-life [16]: 8.73 h
- AUC(0-t) at 72 h [17]: 2670 ng·h/mL
- Cmax [18]: 135 ng/mL
- Tmax [19]: 2 h
- half-life [20]: 13.9 h
- AUC(0-t) at 72 h [21]: 1540 ng·h/mL
- Drug metabolism (Rattus norvegicus [22]): Active
- Drug metabolism (Rhesus monkey): Active
- Stability [23]: Stable
- Stability [24]: Stable
- EC50 [25]: 58 nM
- EC50 [26]: 17 nM
SMILES: CCc1cc(CN2CC(C(=O)O)C2)sc1-c1noc(-c2ccc(Oc3ccccc3)cc2)n1
- Activity (Rattus norvegicus [4]): 27%
- Activity (Rattus norvegicus [5]): 11%
- Activity (Rattus norvegicus [6]): inactive
- ED50 (Rattus norvegicus [7]): 0.44 mg/kg
- Activity (Mus musculus [8]): Active
- Activity (Mus musculus [9]): Active

- EC50 [1]: 200 nM
- Ratio EC50 (Homo sapiens): 320
- Ratio EC50 (Rattus norvegicus [27]): 100
SMILES: Cc1ccc(CCCC(=O)c2ccc(CC[C@@](C)(N)COP(=O)(O)O)n2C)cc1
